Results pooled from the literature.
Target: Inhibitor of nuclear factor kappa-B kinase subunit epsilon (IKBKE, Homo sapiens, UniProt Q14164)
One construct used (Q14164 1-716): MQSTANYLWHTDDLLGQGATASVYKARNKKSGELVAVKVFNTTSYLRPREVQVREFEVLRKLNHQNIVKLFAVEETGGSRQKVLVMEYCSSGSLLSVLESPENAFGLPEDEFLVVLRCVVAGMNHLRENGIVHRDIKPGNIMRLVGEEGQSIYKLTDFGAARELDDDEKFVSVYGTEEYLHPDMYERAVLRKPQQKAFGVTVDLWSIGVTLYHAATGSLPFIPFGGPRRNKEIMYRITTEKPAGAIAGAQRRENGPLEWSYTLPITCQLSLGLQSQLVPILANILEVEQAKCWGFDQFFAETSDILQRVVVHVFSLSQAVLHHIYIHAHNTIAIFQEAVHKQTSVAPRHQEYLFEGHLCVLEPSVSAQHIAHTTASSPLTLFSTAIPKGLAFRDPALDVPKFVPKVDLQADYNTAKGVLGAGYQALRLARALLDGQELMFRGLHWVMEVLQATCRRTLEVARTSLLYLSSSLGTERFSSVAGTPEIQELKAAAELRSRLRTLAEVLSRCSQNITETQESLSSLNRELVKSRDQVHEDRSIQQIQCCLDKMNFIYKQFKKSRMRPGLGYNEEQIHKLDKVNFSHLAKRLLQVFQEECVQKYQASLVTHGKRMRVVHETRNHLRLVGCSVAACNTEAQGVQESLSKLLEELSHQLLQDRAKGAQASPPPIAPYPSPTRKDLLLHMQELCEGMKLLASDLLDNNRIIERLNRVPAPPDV

SMILES | assay | setting | remaining binding [%]
CCc1ccccc1C(=O)Nc1n[nH]c2c(C)c(F)c(C3C(C#N)=C(C)N(C)C(C)=C3C#N)cc12 | cell-free assay, competition with immobilised ligand | 1 µM | 68
O=C(Nc1c[nH]nc1C(=O)NC1CCNCC1)c1cc(F)cc(F)c1 | binding, competition with immobilised ligand | 1 µM | 100
CC1CCCN1c1nccc(-c2cnn3ncccc23)n1 (stereo not drawn) | binding | 1 µM | 100
O=C(c1ccc(Nc2ncc(Cl)c(-c3ccc(Cl)s3)n2)cc1)N1CCC(N2CCCC2)CC1 | binding, competition with immobilised ligand | 1 µM | 7.7
C[C@@H](c1ccc(-n2cnc3c(N)ncnc32)cc1)N1CCc2nn(C)c(Cc3ccccc3)c2C1=O | binding, competition with immobilised ligand | 0.1 µM | 73
O=C(NCCCN1CCOCC1)c1ccc(Nc2ncc(Cl)c(-c3ccc(Cl)s3)n2)cc1 | binding, competition with immobilised ligand | 1 µM | 52
COc1ncc2cc3ccccc3nc2c1C#N | cell-free assay, competition with immobilised ligand | 5 µM | 97
CCC(=O)N[C@@H]1CC[C@H](C(=O)N(C)c2ccc(-c3nc4ccccc4o3)cc2)C1 | cell-free assay, competition with immobilised ligand | 1 µM | 60
CN(c1nccc(-c2cnn3ncccc23)n1)C1CC1 | binding | 1 µM | 100
CCS(=O)(=O)c1cc2cc(C[C@@](O)(CC(C)(C)c3ccc(F)cc3C(N)=O)C(F)(F)F)[nH]c2cn1 | cell-free assay, competition with immobilised ligand | 1 µM | 83
Cc1cnc(Nc2ccc(C(=O)N3CCC(N4CCCC4)CC3)cc2)nc1-c1cc2ccccc2s1 | binding, competition with immobilised ligand | 1 µM | 18
CO[C@H]1CC[C@H](CNc2ccc(S(=O)(=O)NC(=O)c3ccc(N4CCN(CC5=C(c6ccc(Cl)cc6)CC(C)(C)CC5)CC4)cc3Oc3cnc4[nH]ccc4c3)cc2[N+](=O)[O-])CC1 | cell-free assay, competition with immobilised ligand | 1 µM | 100
N[C@@H]1CCN(c2nccc(-c3cnn4ncccc34)n2)C1 | binding | 1 µM | 100
O=C(NCc1ncc(C(F)(F)F)cc1Cl)c1ccc2c(c1)C1(CCS(=O)(=O)CC1)[C@H](C1CC1)N2S(=O)(=O)c1ccc(F)cc1 | cell-free assay, competition with immobilised ligand | 1 µM | 77
CN(C)c1nccc(-c2cnc3ncccn23)n1 | binding | 1 µM | 100
C=CC(=O)N1CCC(C(=O)NCC(=O)N2CCN(c3nc(-c4cnc(N)nc4C(F)F)nc(N4CCOCC4)n3)CC2)CC1 | binding, competition with immobilised ligand | 1 µM | 71
CCCOc1ccc([C@@H]2[C@@H](C(=O)O)[C@H](c3ccc4c(c3)OCO4)CN2CC(=O)Nc2c(CC)cccc2CC)cc1 | cell-free assay, competition with immobilised ligand | 1 µM | 85
C[C@H]1CCN(c2nccc(-c3cnn4ncccc34)n2)C1 | binding | 1 µM | 79
CNC(=O)[C@@H]1CC[C@@H](n2c(-c3ccc4cnccc4c3)nc3ccc(C(=O)NCc4cccc(C(N)=O)c4)cc32)C1 | binding, competition with immobilised ligand | 1 µM | 98
CN(C)c1nccc(-c2cnn3ncccc23)n1 | binding | 1 µM | 89
COc1cnc(Nc2cccc(S(N)(=O)=O)c2)nc1N1CCN(c2ccccc2)CC1 | binding, competition with immobilised ligand | 1 µM | 57
